Experimental data published in publication PMC7224986 (Journal of medicinal chemistry, 2016).

Legend:
T. gondii parasites = assay: Invasion inhibition assay of T. gondii into host fibroblast cells; format: cell-based, Toxoplasma gondii
Outline: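 Type I RH strain, clone 2F, expressing E. coli β-galactosidase. Compound came from a 10 mM DMSO stock diluted in medium with 1% DMSO, which was also the vehicle control. Parasites were preincubated with compound for 20 min at room temperature. Then 5 × 10^2 parasites/well were added to confluent human foreskin fibroblasts in DMEM/10% FBS, centrifuged ~300g for 5 min, and cultured at 37°C, 5% CO2. EC50 from a variable-slope sigmoidal fit; three experiments, each in triplicate.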

mammalian actin = mammalian actin (Oryctolagus cuniculus, UniProt P68135); assay: Pyrene fluorescence actin polymerization assay; format: biochemical; conditions: for inhibition at 10 µM: read-out: Inhibition of mammalian actin polymerization at 10 μM; for inhibition at 100 µM: read-out: Inhibition of mammalian actin polymerization at 100 μM; for Inhibition of mammalian actin polymerization at 10 μM: 10 μM compound
Outline: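 Actin was 5% pyrene-labelled, held in Ca buffer G (2 mM Tris pH 8, 0.2 mM ATP). It was converted to the Mg2+ form (final 1 mM EGTA, 0.1 mM MgCl2) for 2 min at room temperature. Actin at 2.5 μM final was preincubated 1 min with compound in DMSO; latrunculin B was the positive control. Polymerisation was started with KCl 50 mM, imidazole 10 mM pH 7, MgCl2 1 mM, EGTA 1 mM. Pyrene fluorescence (ex 365/em 407 nm) was read every 15 s for 90 min, in triplicate.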

Compound	inhibition at 10 µM (mammalian actin) [%]	inhibition at 100 µM (mammalian actin) [%]	also measured
COc1ccc(CN2C(=O)SC[C@H]2C2(OC)CC(OC(=O)C3CCCC3)CCO2)cc1 (stereo partly drawn) [Compound 11, 2-Methoxy-2-((R)-3-(4-methoxybenzyl)-2-oxothiazolidin-4-yl)tetrahydro-2H-pyran-4-yl cyclopentanecarboxylate]			activity against T. gondii (in words) (T. gondii parasites): inactive
COc1ccc(CN2C(=O)SC[C@H]2C2(OC)CC(OC(=O)c3ccccc3-c3cccs3)CCO2)cc1 (stereo partly drawn) [Compound 15, 2-Methoxy-2-((R)-3-(4-methoxybenzyl)-2-oxothiazolidin-4-yl)tetrahydro-2H-pyran-4-yl 2-(thiophen-2-yl)benzoate]	< 10	< 10	
C/C1=C/C(=O)O[C@@H]2C[C@@H](CC[C@H](C)/C=C\CC1)O[C@@](O)([C@@H]1CSC(=O)N1)C2 [Latrunculin B, latrunculin B, reference compound]			Inhibition of mammalian actin polymerization at 10 μM (mammalian actin; 2.5 μM actin, pyrene fluorescence): 100%; Inhibition of mammalian actin polymerization at 10 μM (mammalian actin; 2.5 μM actin, pyrene fluorescence, listed as latrunculin B): 100%; Inhibition of mammalian actin polymerization at 100 μM (mammalian actin; 100 μM compound, 2.5 μM actin, pyrene fluorescence): 100%
CCCCC(=O)OC1CCOC(OC)([C@@H]2CSC(=O)N2Cc2ccc(OC)cc2)C1 (stereo partly drawn) [Compound 10, 2-Methoxy-2-((R)-3-(4-methoxybenzyl)-2-oxothiazolidin-4-yl)tetrahydro-2H-pyran-4-yl pentanoate]			activity against T. gondii (in words) (T. gondii parasites): inactive
COc1ccc(CN2C(=O)SC[C@H]2C2(OC)CC(OC(=O)c3ccccc3-c3cccc4ccccc34)CCO2)cc1 (stereo partly drawn) [Compound 17, 2-Methoxy-2-((R)-3-(4-methoxybenzyl)-2-oxothiazolidin-4-yl)tetrahydro-2H-pyran-4-yl 2-(naphthalen-1-yl)benzoate]	< 10	< 10	
COc1ccc(CN2C(=O)SC[C@H]2C2(OC)CC(OC(=O)c3ccccc3I)CCO2)cc1 (stereo partly shown) [Compound 14, 2-Methoxy-2-(3-(4-methoxybenzyl)-2-oxothiazolidin-4-yl)tetrahydro-2H-pyran-4-yl 2-iodobenzoate]	< 10	< 10	
COc1ccc(CN2C(=O)SC[C@H]2C2(OC)CC(OC(=O)c3ccccc3C3=CCCCC3)CCO2)cc1 (stereo partly drawn) [Compound 16, 2-Methoxy-2-((R)-3-(4-methoxybenzyl)-2-oxothiazolidin-4-yl)tetrahydro-2H-pyran-4-yl 2',3',4',5'-tetrahydro-[1,1'-biphenyl]-2-carboxylate]	< 10	< 10	
